Screens: PubChem BioAssay, Broad Institute
GASC1 inh: blocks human GASC-1 (KDM4C) demethylase activity; GST-KDM4C 2-372, H3K9me3 peptide, LANCE TR-FRET; inhibition, % at 12.5 µM; actives 0.15% (n = 96,000);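 active means mean replicate inhibition above about 25%, with at least 55% of replicates also reaching it, limit read from the data, passing the limit was not always enough; inconclusive means only one of those two conditions met; inactive means neither condition met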
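material = GST-tagged GASC-1 (JMJD2C) catalytic fragment, aa 2-372 | amount = enzyme final amount 10 nM | medium = HEPES buffer, pH 7.5, plus ascorbate | also added = H3K9me3 peptide substrate, Fe(II), 2-oxoglutarate | dosing = single dose | times = 30 min demethylation and 1 h detection at room temperature | detection = LANCE TR-FRET | read-out basis = Fall in 671/618 emission ratio as inhibition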
IDH1 mut inh: blocks human IDH1 R132H reductase activity; O75874; diaphorase/resazurin fluorescence, 60 min; inhibition, % at 10 µM; actives 0.18% (n = 70,000); AID 624101; in the data active means inhibition above about 34%; inconclusive means no clear call, values can overlap the other calls; inactive means below about 11%;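 further: 0% = DMSO and 100% = no enzyme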
Target sequence (O75874 whole entry R132H): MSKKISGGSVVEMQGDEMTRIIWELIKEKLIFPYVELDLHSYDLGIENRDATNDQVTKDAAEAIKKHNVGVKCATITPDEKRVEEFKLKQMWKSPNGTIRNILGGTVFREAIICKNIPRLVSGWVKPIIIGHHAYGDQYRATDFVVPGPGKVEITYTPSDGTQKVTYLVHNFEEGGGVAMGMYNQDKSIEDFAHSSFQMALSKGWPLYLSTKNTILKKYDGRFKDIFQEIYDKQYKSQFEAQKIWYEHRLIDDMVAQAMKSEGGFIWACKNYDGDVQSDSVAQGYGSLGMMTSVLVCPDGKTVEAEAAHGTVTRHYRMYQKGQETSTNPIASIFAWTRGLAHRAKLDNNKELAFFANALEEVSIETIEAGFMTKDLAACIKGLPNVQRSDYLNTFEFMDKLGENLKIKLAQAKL
T cruzi growth-1: T. cruzi proliferation inhibition; T. cruzi beta-gal in NIH3T3, GalScreen luminescence, 90 h; inhibition, % at 8.34 µM; actives 5.9% (n = 77,000); AID 624255;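 active means mean inhibition above about 93%, with at least 55% of replicates each passing it, limit read from the data, passing the limit was not always enough; inconclusive means only one of those two conditions holds; inactive means neither condition holds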
T cruzi growth-2: Trypanosoma cruzi proliferation inhibition. inhibition, % at 8.35 µM. shares compounds with T cruzi growth-1. T. cruzi beta-gal in NIH3T3, GalScreen luminescence, 90 h. actives 72% (n = 5,600);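 active means mean replicate inhibition above about 95% and at least 55% of replicates individually reaching it, limit read from the data; inconclusive means only one of the two criteria is met; inactive means neither criterion is met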
T cruzi growth-3: inhibitors of T. cruzi proliferation; shares compounds with T cruzi growth-1; T. cruzi beta-gal in NIH3T3, GalScreen luminescence, 90 h; inhibition, % at 2.09 µM; actives 21% (n = 5,600); AID 651740;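 active means mean inhibition above about 95%, with at least 55% of replicates also reaching it, limit read from the data; inconclusive means meets just one of the two conditions; inactive means meets neither condition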;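 further: plate controls were neutral control median for no effect and positive control median for full effect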
3T3 cytotox: cytotoxicity in mouse NIH/3T3 fibroblasts. shares compounds with T cruzi growth-1. NIH/3T3 viability, CellTiter-Glo ATP luminescence, 90 h. cytotoxicity (signal decrease), % at 8.35 µM. actives 14% (n = 5,600). AID 651742;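 active means mean signal decrease across replicates above about 35% based on untreated-well scatter, with enough replicates individually passing, limit read from the data; inconclusive means no rule stated though some were filed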;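 further: 0% = median of neutral control wells and 100% = median of positive control wells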
NIH3T3 tox 2: NIH/3T3 (mouse) viability loss | actives 56% (n = 5,600) | inhibition, % at 24.9 µM | shares compounds with T cruzi growth-1 | NIH/3T3 viability, CellTiter-Glo ATP luminescence, 90 h;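 active means mean loss of cell viability signal at or above a set limit, and enough replicates individually reaching it; inconclusive means meets only the mean limit or only the replicate share; inactive means meets neither condition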;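 further: 0% = median of neutral control wells and 100% = median of positive control wells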
Starred values were filed as active, the others as inactive; u = inconclusive; x = no result shown. Shown is part of a subset that was picked to be rich in hits.

SMILES	GASC1 inh	IDH1 mut inh	T cruzi growth-1	T cruzi growth-2	T cruzi growth-3	3T3 cytotox	NIH3T3 tox 2
CCC(=O)N1CC[C@@H]2[C@H]1c1cc(-c3cccc(F)c3)ccc1N(C)[C@@H]2CO	1.1	x	90.1	x	x	x	x
COc1ccc2c3c(n(C)c2c1)[C@@H](CO)N(C(=O)Nc1ccc(F)cc1)CC31CN(C(=O)NC2CCCC2)C1	-0.7	x	x	x	x	x	x
O=C(CC1CC1)N1CC[C@H]2[C@H](CO)Nc3ccc(-c4ccc(F)cc4)cc3[C@H]21	-1.2	x	107.1*	107.7*	102.9*	-18.2	16.8
COCC(=O)N1CCCCN2[C@H](CO)[C@@H](c3ccc(C#Cc4ccc(OC)cc4)cc3)[C@H]2C1	1.8	x	92.3	x	x	x	x
C[C@H]1CN([C@@H](C)CO)S(=O)(=O)c2ccc(-c3ccccc3F)cc2O[C@@H]1CN(C)Cc1cccnc1	-0.6	0.1	105.2*	106.6*	103.7*	35.7*	100.1*
CCCC#Cc1cnc2c(c1)C(=O)N([C@H](C)CO)C[C@@H](C)[C@H](CN(C)Cc1ccccc1F)O2	1.0	-9.4	51.0	x	x	x	x
C/C=C/c1ccc([C@@H]2[C@@H](CO)N3CCCCN(S(=O)(=O)c4cccc(C)c4)C[C@H]23)cc1	-1.0	x	u	108.1*	83.6	27.8	102.9*
COc1ccc(-c2ccc([C@@H]3[C@@H](CO)N4C(=O)CN(C(=O)c5ccc6c(c5)OCO6)C[C@H]34)cc2)cc1	-2.0	x	x	x	x	x	x
C[C@@H]1CN([C@@H](C)CO)S(=O)(=O)c2ccc(C#CC3CC3)cc2O[C@@H]1CN(C)CC1CCOCC1	-0.7	-1.0	58.1	x	x	x	x
CCCNC(=O)N(C)C[C@@H]1Oc2cc(-c3ccc(C)cc3)ccc2S(=O)(=O)N([C@@H](C)CO)C[C@@H]1C	-0.9	5.0	-0.7	x	x	x	x
C/C=C/c1ccc2c(c1)O[C@H](CN(C)Cc1ccccc1)[C@@H](C)CN([C@H](C)CO)S2(=O)=O	0.8	-3.0	86.0	x	x	x	x
COc1ccc(CN2C[C@H](C)[C@@H](OC)CN(C)C(=O)c3ccc(NC(=O)c4nc5ccccc5s4)cc3OC[C@@H]2C)cc1	-3.3	-0.5	93.4	x	x	x	x
C[C@@H]1CN([C@H](C)CO)C(=O)c2cc(/C=C/c3ccccc3)cnc2O[C@@H]1CN(C)C(=O)C1CCCCC1	-0.1	x	29.7	x	x	x	x
CN(CC(=O)Nc1cccc(Cl)c1)S(=O)(=O)c1ccccc1	x	0.6	x	x	x	x	x
C[C@@H]1CN([C@@H](C)CO)C(=O)c2cc(/C=C/c3ccccc3)cnc2O[C@H]1CN(C)C(=O)Nc1ccccc1F	-4.0	-2.0	126.3*	108.0*	105.1*	-3.1	17.1
Cn1cnc(S(=O)(=O)N2CCCCN3[C@H](CO)[C@H](c4ccc(-c5ccc(F)cc5)cc4)[C@@H]3C2)c1	-0.7	x	1.3	x	x	x	x
CCCNC(=O)C[C@H]1CC[C@@H]2[C@H](COc3ccc(NC(=O)c4ccccc4)cc3C(=O)N2C)O1	1.2	x	68.6	x	x	x	x
COCC(=O)N1CCCCN2[C@H](CO)[C@H](c3ccc(C#Cc4ccccc4)cc3)[C@@H]2C1	0.3	x	u	98.8*	37.1	44.2*	69.0*
Cc1noc(C)c1S(=O)(=O)Nc1ccc2c(c1)C(=O)N([C@@H](C)CO)C[C@H](C)[C@@H](CN(C)Cc1ccc(C(F)(F)F)cc1)OCCCC[C@H](C)O2	-0.7	x	102.8*	103.5*	74.1	-4.6	103.9*
C[C@H](CO)N1C[C@H](C)[C@H](CN(C)Cc2cccnc2)Oc2cc(C#C[C@@H](C)O)ccc2S1(=O)=O	x	x	11.4	x	x	x	x
C[C@H]1CN([C@@H](C)CO)C(=O)c2cc(C3=CCCCC3)cnc2O[C@@H]1CN(C)C(=O)c1cccc(F)c1	0.4	-3.4	105.4*	107.7*	21.9	-7.2	52.5*
Cc1ccc(S(=O)(=O)N(C)C[C@H]2Oc3ccc(NC(=O)Nc4cccc5ccccc45)cc3C(=O)N([C@H](C)CO)C[C@@H]2C)cc1	9.4	x	44.3	x	x	x	x
